Here are results for 1 protein from ChEMBL document CHEMBL5335826, “Biochemical and Structural Studies of the Carminomycin 4-O-Methyltransferase DnrK” (J Nat Prod, 2024).

A word on the Km: it is the substrate concentration at which the rate is half of its maximum. Usually kcat stands for the number of substrate molecules converted per active site and unit of time at saturation.

Substrate in data set [1]: Cc1cc(=O)oc2cc(O)ccc12
The experiment in a line: Binding affinity to Streptomyces peucetius 4-O-methyltransferase DnrK assessed as maximal activity. The procedure, abridged:
(§1)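 N-His6-DnrK (10 μM), expressed in E. coli, was run in 50 mM Tris pH 8.0 at 37 °C with saturating AdoMet (1.6 mM). Acceptor was varied: carminomycin from 15 μM to […] as printed, or 4-methylumbelliferone from 150 μM to 10 mM. Methylated product was quantified by reversed-phase HPLC peak integration. Runs were in triplicate, and parameters came from Michaelis–Menten reciprocal plots.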

Substrate in data set [2]: Cc1cc(=O)oc2cc(O)ccc12
The experiment in a line: Binding affinity to Streptomyces peucetius 4-O-methyltransferase DnrK assessed as catalytic constant. The procedure, abridged:
as §1

B1: Carminomycin 4-O-methyltransferase DnrK (Streptomyces peucetius), Q06528 (protein)
chain: MTAEPTVAARPQQIDALRTLIRLGSLHTPMVVRTAATLRLVDHILAGARTVKALAARTDTRPEALLRLIRHLVAIGLLEEDAPGEFVPTEVGELLADDHPAAQRAWHDLTQAVARADISFTRLPDAIRTGRPTYESIYGKPFYEDLAGRPDLRASFDSLLACDQDVAFDAPAAAYDWTNVRHVLDVGGGKGGFAAAIARRAPHVSATVLEMAGTVDTARSYLKDEGLSDRVDVVEGDFFEPLPRKADAIILSFVLLNWPDHDAVRILTRCAEALEPGGRILIHERDDLHENSFNEQFTELDLRMLVFLGGALRTREKWDGLAASAGLVVEEVRQLPSPTIPYDLSLLVLAPAATGA
Turning to B1, in data set [1], the Km worked out at 1160 µM. The turnover number (kcat) in data set [2] is 0.0006 s⁻¹.
